System: Mouse plasma protein binding, RED dialysis, LC/MS/MS
Assay: fraction bound to mouse plasma proteins – biochemical, rapid equilibrium dialysis, LC/MS/MS, ADME assay, late-stage follow-up (AID 1937)
Details: stronger effect = higher value
How it was run: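 System: Mouse plasma in RED dialysis device | Buffer or medium: Isotonic phosphate-buffered saline, pH 7.4, as dialysis buffer | Technique: LC/MS/MS quantitation of compound in matrix-matched buffer and plasma samples | Read-out: Percent plasma protein bound, 100% minus free percentage (buffer-to-plasma concentration ratio) | Timing: 4 h dialysis, 37 °C, shaken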

Work on `CC1Cc2cc(S(=O)(=O)N3CCN(c4ccc(Cl)cc4)CC3)ccc2N1C(=O)C1CC1` (configuration not stated) yielded a plasma protein bound (at 1 µM) of 99.8% and a plasma protein bound (bound, at 10 µM) of 99.8%.
